Data reported in ChEMBL document CHEMBL4118033, “Total Synthesis, Configuration Assignment, and Cytotoxic Activity Evaluation of Protulactone A” (J Nat Prod, 2017).
The source made the active and inactive calls. The calls are words filed in the database; no cut-off is given here.

Experiments:
Assay type in all cases: functional, cell-based
[1] = tested on: SF-268; test: Antiproliferative activity against human SF268 cells at 10 uM incubated for 48 hrs by sulforhodamine B assay
In short: (§1)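 Run by the NCI Developmental Therapeutics Program (Division of Cancer Treatment and Diagnosis) as part of the NCI60 human tumour cell line panel screen. Each compound was tested at a single dose of 10 μM. Results are reported as one-dose mean graphs.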

[2] = tested on: NCI-H460; test: Antiproliferative activity against human NCI-H460 cells at 10 uM incubated for 48 hrs by sulforhodamine B assay; in short: as §1
[3] = tested on: NCI-H23; test: Antiproliferative activity against human NCI-H23 cells at 10 uM incubated for 48 hrs by sulforhodamine B assay; in short: as §1
[4] = tested on: Malme-3M; test: Antiproliferative activity against human MALME-3M cells at 10 uM incubated for 48 hrs by sulforhodamine B assay; in short: as §1
[5] = tested on: MDA-MB-468; test: Antiproliferative activity against human MDA-MB-468 cells at 10 uM incubated for 48 hrs by sulforhodamine B assay; in short: as §1
[6] = tested on: RPMI-8226; test: Antiproliferative activity against human RPMI8226 cells at 10 uM incubated for 48 hrs by sulforhodamine B assay; in short: as §1
[7] = tested on: TK-10; test: Antiproliferative activity against human TK10 cells at 10 uM incubated for 48 hrs by sulforhodamine B assay
In short: (§2)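 Run by the NCI Developmental Therapeutics Program (Division of Cancer Treatment and Diagnosis) as part of the NCI60 human tumour cell line panel. Each compound was tested in vitro at a single dose of 10 μM, and the data are reported as one-dose mean graphs across the panel.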

[8] = tested on: NCI-H226; test: Antiproliferative activity against human NCI-H226 cells at 10 uM incubated for 48 hrs by sulforhodamine B assay; in short: as §1
[9] = tested on: CAKI-1; test: Antiproliferative activity against human Caki1 cells at 10 uM incubated for 48 hrs by sulforhodamine B assay; in short: as §1
[10] = tested on: SNB-75; test: Antiproliferative activity against human SNB75 cells at 10 uM incubated for 48 hrs by sulforhodamine B assay; in short: as §2
[11] = tested on: HCT-15; test: Antiproliferative activity against human HCT15 cells at 10 uM incubated for 48 hrs by sulforhodamine B assay; in short: as §1
[12] = tested on: SW-620; test: Antiproliferative activity against human SW620 cells at 10 uM incubated for 48 hrs by sulforhodamine B assay; in short: as §2
[13] = tested on: KM12; test: Antiproliferative activity against human KM12 cells at 10 uM incubated for 48 hrs by sulforhodamine B assay; in short: as §1
[14] = tested on: U-251; test: Antiproliferative activity against human U251 cells at 10 uM incubated for 48 hrs by sulforhodamine B assay; in short: as §2
[15] = tested on: Hs-578T; test: Antiproliferative activity against human Hs 578T cells at 10 uM incubated for 48 hrs by sulforhodamine B assay; in short: as §1
[16] = tested on: HOP-62; test: Antiproliferative activity against human HOP62 cells at 10 uM incubated for 48 hrs by sulforhodamine B assay; in short: as §1
[17] = tested on: HCC 2998; test: Antiproliferative activity against human HCC2998 cells at 10 uM incubated for 48 hrs by sulforhodamine B assay; in short: as §1
[18] = tested on: SN12C; test: Antiproliferative activity against human SN12C cells at 10 uM incubated for 48 hrs by sulforhodamine B assay; in short: as §1
[19] = tested on: CCRF-CEM; test: Antiproliferative activity against human CCRF-CEM cells at 10 uM incubated for 48 hrs by sulforhodamine B assay; in short: as §1
[20] = tested on: NCI/ADR-RES; test: Antiproliferative activity against human NCI/ADR-RES cells at 10 uM incubated for 48 hrs by sulforhodamine B assay; in short: as §1
[21] = tested on: SK-OV-3; test: Antiproliferative activity against human SKOV3 cells at 10 uM incubated for 48 hrs by sulforhodamine B assay; in short: as §1
[22] = tested on: SNB-19; test: Antiproliferative activity against human SNB19 cells at 10 uM incubated for 48 hrs by sulforhodamine B assay; in short: as §1
[23] = tested on: DU-145; test: Antiproliferative activity against human DU145 cells at 10 uM incubated for 48 hrs by sulforhodamine B assay; in short: as §1
[24] = tested on: COLO 205; test: Antiproliferative activity against human COLO205 cells at 10 uM incubated for 48 hrs by sulforhodamine B assay; in short: as §1
[25] = tested on: NCI-H522; test: Antiproliferative activity against human NCI-H522 cells at 10 uM incubated for 48 hrs by sulforhodamine B assay; in short: as §1
[26] = tested on: SR; test: Antiproliferative activity against human SR cells at 10 uM incubated for 48 hrs by sulforhodamine B assay; in short: as §2
[27] = tested on: OVCAR-4; test: Antiproliferative activity against human OVCAR4 cells at 10 uM incubated for 48 hrs by sulforhodamine B assay; in short: as §1
[28] = tested on: A549; test: Antiproliferative activity against human A549/ATCC cells at 10 uM incubated for 48 hrs by sulforhodamine B assay; in short: as §1
[29] = tested on: HOP-92; test: Antiproliferative activity against human HOP92 cells at 10 uM incubated for 48 hrs by sulforhodamine B assay; in short: as §1
[30] = tested on: MDA-MB-231; test: Antiproliferative activity against human MDA-MB-231 cells at 10 uM incubated for 48 hrs by sulforhodamine B assay; in short: as §1
[31] = tested on: UACC-62; test: Antiproliferative activity against human UACC62 cells at 10 uM incubated for 48 hrs by sulforhodamine B assay; in short: as §2
[32] = tested on: EKVX; test: Antiproliferative activity against human EKVX cells at 10 uM incubated for 48 hrs by sulforhodamine B assay; in short: as §1
[33] = tested on: OVCAR-5; test: Antiproliferative activity against human OVCAR5 cells at 10 uM incubated for 48 hrs by sulforhodamine B assay; in short: as §1
[34] = tested on: LOX IMVI; test: Antiproliferative activity against human LOXIMVI cells at 10 uM incubated for 48 hrs by sulforhodamine B assay; in short: as §1
[35] = tested on: OVCAR-8; test: Antiproliferative activity against human OVCAR8 cells at 10 uM incubated for 48 hrs by sulforhodamine B assay; in short: as §1
[36] = tested on: MOLT-4; test: Antiproliferative activity against human MOLT4 cells at 10 uM incubated for 48 hrs by sulforhodamine B assay; in short: as §1
[37] = tested on: PC-3; test: Antiproliferative activity against human PC3 cells at 10 uM incubated for 48 hrs by sulforhodamine B assay; in short: as §1
[38] = tested on: IGROV-1; test: Antiproliferative activity against human IGROV1 cells at 10 uM incubated for 48 hrs by sulforhodamine B assay; in short: as §1
[39] = tested on: 786-0; test: Antiproliferative activity against human 786-0 cells at 10 uM incubated for 48 hrs by sulforhodamine B assay; in short: as §1
[40] = tested on: SK-MEL-5; test: Antiproliferative activity against human SK-MEL-5 cells at 10 uM incubated for 48 hrs by sulforhodamine B assay; in short: as §1
[41] = tested on: K562; test: Antiproliferative activity against human K562 cells at 10 uM incubated for 48 hrs by sulforhodamine B assay; in short: as §1
[42] = tested on: SK-MEL-2; test: Antiproliferative activity against human SK-MEL-2 cells at 10 uM incubated for 48 hrs by sulforhodamine B assay; in short: as §1
[43] = tested on: A498; test: Antiproliferative activity against human A498 cells at 10 uM incubated for 48 hrs by sulforhodamine B assay; in short: as §1
[44] = tested on: BT-549; test: Antiproliferative activity against human BT549 cells at 10 uM incubated for 48 hrs by sulforhodamine B assay; in short: as §1
[45] = tested on: NCI-H322M; test: Antiproliferative activity against human NCI-H322M cells at 10 uM incubated for 48 hrs by sulforhodamine B assay; in short: as §1

SMILES: CC(=O)O[C@H](C)[C@H]1O[C@H]2CC(=O)O[C@H]2[C@@H]1O
- Activity [1]: inactive
- Activity [2]: inactive
- Activity [3]: inactive
- Activity [4]: inactive
- Activity [5]: inactive
- Activity [6]: inactive
- Activity [7]: inactive
- Activity [8]: inactive
- Activity [9]: inactive
- Activity [10]: inactive
- Activity [11]: inactive
- Activity [12]: inactive
- Activity [13]: inactive
- Activity [14]: inactive
- Activity [15]: inactive
- Activity [16]: inactive
- Activity [17]: inactive
- Activity [18]: inactive
- Activity [19]: inactive
- Activity [20]: inactive
- Activity [21]: inactive
- Activity [22]: inactive
- Activity [23]: inactive
- Activity [24]: inactive
- Activity [25]: inactive
- Activity [26]: inactive
- Activity [27]: inactive
- Activity [28]: inactive
- Activity [29]: inactive
- Activity [30]: inactive
- Activity [31]: inactive
- Activity [32]: inactive
- Activity [33]: inactive
- Activity [34]: inactive
- Activity [35]: inactive
- Activity [36]: inactive
- Activity [37]: inactive
- Activity [38]: inactive
- Activity [39]: inactive
- Activity [40]: inactive
- Activity [41]: inactive
- Activity [42]: inactive
- Activity [43]: inactive
- Activity [44]: inactive
- Activity [45]: inactive

SMILES: O=C1C[C@H]2O[C@H]([C@H](O)c3ccccc3)[C@H](O)[C@H]2O1
- Activity [1]: Active
- Activity [2]: Active
- Activity [3]: Active
- Activity [4]: Active
- Activity [5]: Active
- Activity [6]: Active
- Activity [7]: Active
- Activity [8]: Active
- Activity [9]: Active
- Activity [10]: Active
- Activity [11]: Active
- Activity [12]: Active
- Activity [13]: Active
- Activity [14]: Active
- Activity [15]: Active
- Activity [16]: Active
- Activity [17]: Active
- Activity [18]: Active
- Activity [19]: Active
- Activity [20]: Active
- Activity [21]: Active
- Activity [22]: Active
- Activity [23]: Active
- Activity [24]: Active
- Activity [25]: Active
- Activity [26]: Active
- Activity [27]: Active
- Activity [28]: Active
- Activity [29]: Active
- Activity [30]: Active
- Activity [31]: Active
- Activity [32]: Active
- Activity [33]: Active
- Activity [34]: Active
- Activity [35]: Active
- Activity [36]: Active
- Activity [37]: Active
- Activity [38]: Active
- Activity [39]: Active
- Activity [40]: Active
- Activity [41]: Active
- Activity [42]: Active
- Activity [43]: Active
- Activity [44]: Active
- Activity [45]: Active

SMILES: CC(=O)O[C@H](C)[C@@H]1O[C@@H]2CC(=O)O[C@@H]2[C@H]1O
- Activity [1]: inactive
- Activity [2]: inactive
- Activity [3]: inactive
- Activity [4]: inactive
- Activity [5]: inactive
- Activity [6]: inactive
- Activity [7]: inactive
- Activity [8]: inactive
- Activity [9]: inactive
- Activity [10]: inactive
- Activity [11]: inactive
- Activity [12]: inactive
- Activity [13]: inactive
- Activity [14]: inactive
- Activity [15]: inactive
- Activity [16]: inactive
- Activity [17]: inactive
- Activity [18]: inactive
- Activity [19]: inactive
- Activity [20]: inactive
- Activity [21]: inactive
- Activity [22]: inactive
- Activity [23]: inactive
- Activity [24]: inactive
- Activity [25]: inactive
- Activity [26]: inactive
- Activity [27]: inactive
- Activity [28]: inactive
- Activity [29]: inactive
- Activity [30]: inactive
- Activity [31]: inactive
- Activity [32]: inactive
- Activity [33]: inactive
- Activity [34]: inactive
- Activity [35]: inactive
- Activity [36]: inactive
- Activity [37]: inactive
- Activity [38]: inactive
- Activity [39]: inactive
- Activity [40]: inactive
- Activity [41]: inactive
- Activity [42]: inactive
- Activity [43]: inactive
- Activity [44]: inactive
- Activity [45]: inactive

SMILES: O=C(/C=C/c1ccccc1)O[C@H](c1ccccc1)[C@@H]1O[C@@H]2CC(=O)O[C@@H]2[C@H]1O
- Activity [1]: Active
- Activity [2]: Active
- Activity [3]: Active
- Activity [4]: Active
- Activity [5]: Active
- Activity [6]: Active
- Activity [7]: Active
- Activity [8]: Active
- Activity [9]: Active
- Activity [10]: Active
- Activity [11]: Active
- Activity [12]: Active
- Activity [13]: Active
- Activity [14]: Active
- Activity [15]: Active
- Activity [16]: Active
- Activity [17]: Active
- Activity [18]: Active
- Activity [19]: Active
- Activity [20]: Active
- Activity [21]: Active
- Activity [22]: Active
- Activity [23]: Active
- Activity [24]: Active
- Activity [25]: Active
- Activity [26]: Active
- Activity [27]: Active
- Activity [28]: Active
- Activity [29]: Active
- Activity [30]: Active
- Activity [31]: Active
- Activity [32]: Active
- Activity [33]: Active
- Activity [34]: Active
- Activity [35]: Active
- Activity [36]: Active
- Activity [37]: Active
- Activity [38]: Active
- Activity [39]: Active
- Activity [40]: Active
- Activity [41]: Active
- Activity [42]: Active
- Activity [43]: Active
- Activity [44]: Active
- Activity [45]: Active
